Assay results collected from several papers.
Each line is one published result; the experiments were not run side by side.
Organism: Salmonella enterica
Read-out: microbial growth

`CCCCCCCCCCCC(=O)OC[C@H]1O[C@@H](n2cc(C)c(=O)[nH]c2=O)C[C@@H]1OC(=O)c1ccc(C(C)(C)C)cc1` has an MIC of 0.5 µg/mL (broth dilution; TYPHI).
`O=C1NN=C(N=Cc2ccc(O)cc2O)C1=NNn1c(-c2ccccc2)nc2ccccc2c1=O` gave an MIC of 53.5 µM (broth dilution; PARATYPHI; 24 h).
The MIC of `CO[C@H]1O[C@H](COC(c2ccccc2)(c2ccccc2)c2ccccc2)[C@@H](OC(=O)c2ccc(C(C)(C)C)cc2)[C@H](OC(=O)c2ccc(C(C)(C)C)cc2)[C@H]1OC(=O)c1ccc(C(C)(C)C)cc1` is reported as 2 µg/mL (broth dilution; TYPHI).
For `C[C@H]1[C@H](NC(=O)/C(=N\OC(C)(C)C(=O)O)c2csc(N)n2)C(=O)N1S(=O)(=O)O`, the MIC was ≤ 0.03 µg/mL (agar dilution; TYPHI).
The MIC of `CC1=NN(CNc2ccc(Cl)cc2)C(=O)C1=NNn1c(-c2ccccc2)nc2ccccc2c1=O` is reported as 103 µM (broth dilution; PARATYPHI; 24 h).
`O=C(O)c1cn(C2CC2)c2cc(N3CCNCC3)c(F)cc2c1=O` gave an MIC of 62.5 µg/mL (broth dilution; TYPHI; 24 h).
`CC1=NN(CNc2ccc(C(=O)O)cc2)C(=O)C1=NNn1c(-c2ccccc2)nc2ccccc2c1=O` gave an MIC of 50.5 µM (broth dilution; PARATYPHI; 24 h).
For `CCn1cc(C(=O)O)c(=O)c2ccc(C)nc21`, the MIC was 15.6 µg/mL (broth dilution; TYPHI; 24 h).
`O=C(N[C@H](CO)[C@H](O)c1ccc([N+](=O)[O-])cc1)C(Cl)Cl` gave an MIC of 2 µg/mL (CHOLERAESUIS; 20 h; pH 5.5).
`CC1=NN(CNc2ccccc2[N+](=O)[O-])C(=O)C1=NNn1c(-c2ccccc2)nc2ccccc2c1=O` has an MIC of 50.4 µM (broth dilution; PARATYPHI; 24 h).
`CO/N=C(\C(=O)N[C@@H]1C(=O)N2C(C(=O)O)=C(CSc3nc(=O)c(=O)[nH]n3C)CS[C@H]12)c1csc(N)n1` has an MIC of 0.125 µg/mL (CHOLERAESUIS; 20 h; pH 5.5).
`CC1(C)S[C@@H]2[C@H](NC(=O)[C@H](N)c3ccccc3)C(=O)N2[C@H]1C(=O)O` gave an MIC of 32 µg/mL (broth dilution; PARATYPHI; 16 h).
The MIC of `[H]/N=C(/N)N[C@H]1[C@H](O)[C@@H](O)[C@H](O[C@@H]2O[C@@H](C)[C@](O)(C=O)[C@H]2O[C@@H]2O[C@@H](CO)[C@H](O)[C@@H](O)[C@@H]2NC)[C@@H](N/C(N)=N\[H])[C@@H]1O` is reported as 4100 µg/mL (CHOLERAESUIS; 20 h; pH 7).
For `CCCCCCCCCCCC(=O)OC[C@H]1O[C@@H](n2cc(C)c(=O)[nH]c2=O)C[C@@H]1O`, the MIC was 1 µg/mL (broth dilution; TYPHI).
`CS(=O)(=O)c1ccc([C@@H](O)[C@@H](CF)NC(=O)C(Cl)Cl)cc1` gave an MIC of 4 µg/mL (CHOLERAESUIS; 20 h; pH 7).
The MIC of `O=C1NN=C(N=Cc2ccccc2)C1=NNn1c(-c2ccccc2)nc2ccccc2c1=O` is reported as 114 µM (broth dilution; PARATYPHI; 24 h).
For `CO/N=C(\C(=O)N[C@@H]1C(=O)N2C(C(=O)O)=C(CSC(=O)c3ccco3)CS[C@H]12)c1csc(N)n1`, the MIC was 1 µg/mL (ENTERITIDIS; 20 h; pH 5.5).
With `C[C@H]1COc2c(N3CCN(C)CC3)c(F)cc3c(=O)c(C(=O)O)cn1c23` the MIC was ≤ 0.03 µg/mL (agar dilution; TYPHI).
With `CCN1CCN(c2cc3c(cc2F)c(=O)c(C(=O)O)cn3C2CC2)CC1` the MIC was 0.0625 µg/mL (CHOLERAESUIS; 20 h; pH 7.2).
`CC(=O)NCN1N=C(C)C(=NNn2c(-c3ccccc3)nc3ccccc3c2=O)C1=O` has an MIC of 59.9 µM (broth dilution; PARATYPHI; 24 h).
